Measurements reported in ChEMBL document CHEMBL1157755 (Bioorg Med Chem Lett, 2010).

Tests used:
Histamine H1 receptor [1] = biological target: T1, Histamine H1 receptor (Homo sapiens, UniProt P35367); assay: Activity at human recombinant histamine H1 receptor expressed in Sf9 cells coexpressing RGS4 by steady-state GTPase activity assay relative to histamine
Outline: (§1)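 Steady-state GTPase activity was measured in Sf9 insect cell membranes. hH1R was co-expressed with RGS4; hH3R with Galphai2, Gbeta1gamma2 and RGS4; and hH4R-GAIP fusion protein with Galphai2 and Gbeta1gamma2. Agonist pEC50 or antagonist pKB was determined. […] Values are means of two to three experiments, each in duplicate.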

Histamine H2 receptor [2] = biological target: T2, Histamine H2 receptor (Homo sapiens, UniProt P25021); assay: Agonist activity at GsalphaS-fused human histamine H2 receptor expressed in Sf9 cells by steady-state GTPase assay relative to histamine
[3] = biological target: Histamine H2 receptor (Cavia porcellus) (UniProt P47747); assay: Agonist activity at histamine H2 receptor in spontaneously beating guinea pig atrium assessed as increase in heart rate as relative to histamine; assay type: functional, tissue-based; details: Cardiac atrium
Histamine H4 receptor [4] = biological target: T3, Histamine H4 receptor (Homo sapiens, UniProt Q9H3N8); assay: Activity at human recombinant GAIP-fused histamine H4 receptor expressed in Sf9 cells coexpressing Galphai, Gbeta1gamma2 by steady-state GTPase activity assay relative to histamine; outline: as §1
[5] = biological target: Histamine H2 receptor (Cavia porcellus) (UniProt P47747); assay: Agonist activity at GsalphaS-fused guinea pig histamine H2 receptor expressed in Sf9 cells by steady-state GTPase assay relative to histamine
Histamine H2 receptor [6] = biological target: T4, Histamine H2 receptor (Cavia porcellus, UniProt P47747); assay: Agonist activity at GsalphaS-fused guinea pig histamine H2 receptor expressed in Sf9 cells by steady-state GTPase assay
Histamine H2 receptor [7] = biological target: T4, Histamine H2 receptor; assay: Agonist activity at histamine H2 receptor in spontaneously beating guinea pig atrium; assay type: functional, tissue-based, Cardiac atrium
Histamine H4 receptor [8] = biological target: T3, Histamine H4 receptor; assay: Activity at human recombinant GAIP-fused histamine H4 receptor expressed in Sf9 cells coexpressing Galphai, Gbeta1gamma2 by steady-state GTPase activity assay
Outline: (§2)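 Steady-state GTPase activity was measured in Sf9 insect cell membranes. hH1R was co-expressed with RGS4; hH3R with Galphai2, Gbeta1gamma2 and RGS4; and hH4R-GAIP fusion protein with Galphai2 and Gbeta1gamma2. Agonist pEC50 or antagonist pKB was determined. Values are means of two to three experiments, each in duplicate.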

Histamine H2 receptor [9] = biological target: T2, Histamine H2 receptor; assay: Agonist activity at GsalphaS-fused human histamine H2 receptor expressed in Sf9 cells by steady-state GTPase assay
Histamine H1 receptor [10] = biological target: T1, Histamine H1 receptor; assay: Activity at human recombinant histamine H1 receptor expressed in Sf9 cells coexpressing RGS4 by steady-state GTPase activity assay; outline: as §2
Histamine H2 receptor [11] = biological target: T2, Histamine H2 receptor; assay: Selectivity ratio of EC50 for human histamine H2 to EC50 for guinea pig histamine H2 receptor

T1 sequence (P35367 whole entry, the tested form may be a part): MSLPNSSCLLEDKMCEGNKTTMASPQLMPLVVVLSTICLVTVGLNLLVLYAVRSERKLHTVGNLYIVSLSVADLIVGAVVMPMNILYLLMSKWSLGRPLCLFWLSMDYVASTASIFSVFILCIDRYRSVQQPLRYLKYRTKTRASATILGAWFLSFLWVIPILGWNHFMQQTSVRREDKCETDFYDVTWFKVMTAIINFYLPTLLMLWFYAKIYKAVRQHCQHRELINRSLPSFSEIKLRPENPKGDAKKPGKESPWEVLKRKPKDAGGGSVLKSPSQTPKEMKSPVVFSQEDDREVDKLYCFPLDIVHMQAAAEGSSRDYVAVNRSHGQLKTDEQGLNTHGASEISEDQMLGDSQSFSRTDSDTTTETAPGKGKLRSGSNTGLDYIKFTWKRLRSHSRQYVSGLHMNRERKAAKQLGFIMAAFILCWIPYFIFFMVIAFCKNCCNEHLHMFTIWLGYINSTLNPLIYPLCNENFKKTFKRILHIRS
T2 sequence (P25021 whole entry, the tested form may be a part): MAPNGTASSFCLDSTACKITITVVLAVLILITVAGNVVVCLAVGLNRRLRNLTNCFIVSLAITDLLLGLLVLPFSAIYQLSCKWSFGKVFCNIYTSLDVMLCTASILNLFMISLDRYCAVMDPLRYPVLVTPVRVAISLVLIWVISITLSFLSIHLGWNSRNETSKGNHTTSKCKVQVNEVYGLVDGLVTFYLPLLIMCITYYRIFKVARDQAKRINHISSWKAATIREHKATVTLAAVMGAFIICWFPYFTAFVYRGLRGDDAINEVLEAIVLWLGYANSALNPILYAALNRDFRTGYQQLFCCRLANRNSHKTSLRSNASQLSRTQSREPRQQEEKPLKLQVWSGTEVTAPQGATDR
Chain of Histamine H2 receptor (Cavia porcellus) (P47747 whole entry, the tested form may be a part): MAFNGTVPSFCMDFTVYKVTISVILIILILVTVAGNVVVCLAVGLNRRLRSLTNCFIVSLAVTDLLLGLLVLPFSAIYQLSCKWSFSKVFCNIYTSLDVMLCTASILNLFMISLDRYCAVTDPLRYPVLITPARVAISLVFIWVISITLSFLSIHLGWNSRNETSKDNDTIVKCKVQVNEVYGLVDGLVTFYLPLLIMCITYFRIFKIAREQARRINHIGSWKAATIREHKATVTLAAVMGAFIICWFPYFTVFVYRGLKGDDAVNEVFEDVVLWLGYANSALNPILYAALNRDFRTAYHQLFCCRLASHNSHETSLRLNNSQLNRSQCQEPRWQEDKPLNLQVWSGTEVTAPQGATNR
T4 sequence (P47747 whole entry, the tested form may be a part): as above

Emax (Histamine H1 receptor [1]) [%]	Emax (Histamine H2 receptor [2]) [%]	Emax (Histamine H4 receptor [4]) [%]	Emax [5] [%]	EC50 (Histamine H2 receptor [6]) [nM]	EC50 (Histamine H2 receptor [7]) [nM]	EC50 (Histamine H4 receptor [8]) [nM]	EC50 (Histamine H2 receptor [9]) [nM]	EC50 (Histamine H1 receptor [10]) [nM]	Ratio EC50 (Histamine H2 receptor [11])	SMILES	Emax [3] [%]
				24	25.1	2.63	79.4	832		C[C@@H](CC(=O)NC(N)=NCCCc1cnc[nH]1)c1ccccc1	
				75.9	93.3	22.9	120	6170		C[C@H](CC(=O)NC(N)=NCCCc1cnc[nH]1)c1ccccc1	
	56		82	7.59	69.2		9.33		1.24	Cc1nc(N)sc1CCCNC(=N)NC(=O)CC(C)C1CCCCC1 (racemic)	74
	65		86						3.14	Cc1nc(N)sc1CCCNC(=N)NC(=O)C[C@@H](C)c1ccccc1	73
51	99	59	93						0.84	C[C@@H](CC(=O)NC(=N)NCCCc1c[nH]cn1)C1CCCCC1	103
34	101	85	101						1.58	C[C@H](CC(=O)NC(=N)NCCCc1c[nH]cn1)c1ccccc1	93
				13.2	57.5		20.4			Cc1nc(N)sc1CCCN=C(N)NC(=O)C[C@@H](C)C1CCCCC1	
				17	102		53.7			Cc1nc(N)sc1CCCN=C(N)NC(=O)C[C@@H](C)c1ccccc1	
	82		98	22.4	49		50.1		2.22	Cc1nc(N)sc1CCCNC(=N)NC(=O)CC(C)c1ccccc1 (racemic)	89
	71		90						2.05	Cc1nc(N)sc1CCCNC(=N)NC(=O)C[C@H](C)C1CCCCC1	78
				14.1	91.2		28.8			Cc1nc(N)sc1CCCN=C(N)NC(=O)C[C@H](C)C1CCCCC1	
41	85	57	90						0.98	C[C@H](CC(=O)NC(=N)NCCCc1c[nH]cn1)C1CCCCC1	82
				7.76	33.1	4.57	6.46	66.1		C[C@@H](CC(=O)NC(N)=NCCCc1cnc[nH]1)C1CCCCC1	
				19.1	102	8.32	18.6	89.1		C[C@H](CC(=O)NC(N)=NCCCc1cnc[nH]1)C1CCCCC1	
	87		99	7.76	39.8		28.2		3.6	Cc1nc(N)sc1CCCNC(=N)NC(=O)C[C@H](C)c1ccccc1	87
	62		80						1.53	Cc1nc(N)sc1CCCNC(=N)NC(=O)C[C@@H](C)C1CCCCC1	80
53	107	82	119						3.32	C[C@@H](CC(=O)NC(=N)NCCCc1c[nH]cn1)c1ccccc1	102

SMILES	Emax (Histamine H1 receptor [1]) [%]	Emax (Histamine H2 receptor [2]) [%]	Emax (Histamine H4 receptor [4]) [%]	Emax [5] [%]	EC50 (Histamine H2 receptor [6]) [nM]	EC50 (Histamine H2 receptor [7]) [nM]	EC50 (Histamine H4 receptor [8]) [nM]	EC50 (Histamine H2 receptor [9]) [nM]	EC50 (Histamine H1 receptor [10]) [nM]	Ratio EC50 (Histamine H2 receptor [11])	Emax [3] [%]
NCCc1c[nH]cn1 [HISTAMINE]	100	100	100	100							100
